Experimental data: ChEMBL document CHEMBL1141374 (J Med Chem, 2007)

Tests used:
Settings in all cases: Homo sapiens
UO-31 = experiment: Growth inhibition in UO31 cells; format: functional
NCI-H322M = experiment: Growth inhibition in NCI-H322M cells; format: functional
M14 = experiment: Growth inhibition in M14 cells; format: functional
OVCAR-4 = experiment: Growth inhibition in OVCAR4 cells; format: functional
UACC-257 = experiment: Growth inhibition in UACC257 cells; format: functional
A549 = experiment: Growth inhibition in A549 cells; format: functional
EKVX = experiment: Growth inhibition in EKVX cells; format: functional
SNB-75 = experiment: Growth inhibition in SNB75 cells; format: functional
786-0 = experiment: Growth inhibition in 786-0 cells; format: functional
BT-549 = experiment: Growth inhibition in BT549 cells; format: functional
CAKI-1 = experiment: Growth inhibition in CAK1-1 cells; format: functional
SF-539 = experiment: Growth inhibition in SF539 cells; format: functional
NCI-H23 = experiment: Growth inhibition in NCI-H23 cells; format: functional
ACHN = experiment: Growth inhibition in ACHN cells; format: functional
COLO 205 = experiment: Growth inhibition in COLO205 cells; format: functional
U-251 = experiment: Growth inhibition in U251cells; format: functional
HOP-92 = experiment: Growth inhibition in HOP92 cells; format: functional
SN12C = experiment: Growth inhibition in SN12C cells; format: functional
OVCAR-8 = experiment: Growth inhibition in OVCAR8 cells; format: functional
[1] = Growth inhibition in MDA-MB-231/ATCC cells; format: functional
[2] = Growth inhibition in HCC116 cells; format: functional
HT-29 = experiment: Growth inhibition in HT29 cells; format: functional
T47D = experiment: Growth inhibition in T47D cells; format: functional
A498 = experiment: Growth inhibition in A498 cells; format: functional
SW-620 = experiment: Growth inhibition in SW620 cells; format: functional
LOX IMVI = experiment: Growth inhibition in LOX IMVI cells; format: functional
[3] = Growth inhibition in HS 578T cells; format: functional
HL-60 = experiment: Growth inhibition in HL60 cells; format: functional
[4] = Cytotoxicity against P-glycoprotein-overexpressing KB-V1 cell line; format: cell-based
Outline: (§1)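 Log-phase cells were diluted to 20 000–30 000 cells/mL, seeded, and left to attach overnight. They were then exposed to compounds at 10^–5–10^–12 M for 72 h at 37 °C in 5% CO2. Viable cells were measured by MTT, with absorbance read at 595 nm. Each compound ran in triplicate in at least three independent assays. IC50 came from nonlinear regression, and average values were reported.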

OVCAR-5 = experiment: Growth inhibition in OVCAR5 cells; format: functional
SF-295 = experiment: Growth inhibition in SF295 cells; format: functional
IGROV-1 = experiment: Growth inhibition in IGROV1 cells; format: functional
CCRF-CEM = experiment: Growth inhibition in CCRF-CEM cells; format: functional
HCT-116 = experiment: Cytotoxicity against HCT116 cell line; format: cell-based; outline: as §1
TK-10 = experiment: Growth inhibition in TK10 cells; format: functional
SK-MEL-28 = experiment: Growth inhibition in SK-MEL-28 cells; format: functional
UACC-62 = experiment: Growth inhibition in UACC62 cells; format: functional
SF-268 = experiment: Growth inhibition in SF268 cells; format: functional
KM12 = experiment: Growth inhibition in KM12 cells; format: functional
ZR-75-1 = experiment: Cytotoxicity against ZR-75-1 cell line; format: cell-based; outline: as §1
SNB-19 = experiment: Growth inhibition in SNB19 cells; format: functional
PC-3 = experiment: Growth inhibition in PC3 cells; format: functional
NCI-H522 = experiment: Growth inhibition in NCI-H522 cells; format: functional
[5] = Cytotoxicity against KB-3-1 cell line; format: cell-based; outline: as §1
NCI-H226 = experiment: Growth inhibition in NCI-H226 cells; format: functional
SK-MEL-5 = experiment: Growth inhibition in SK-MEL-5 cells; format: functional
NCI/ADR-RES = experiment: Growth inhibition in NCI/ADR-RES cells; format: functional
HeLa = experiment: Cytotoxicity against HeLa cell line; format: cell-based; outline: as §1
OVCAR-3 = experiment: Growth inhibition in OVCAR-3 cells; format: functional
K562 = experiment: Growth inhibition in K562 cells; format: functional
NCI-H460 = experiment: Growth inhibition in NCI-H460 cells; format: functional
SK-OV-3 = experiment: Growth inhibition in SKOV3 cells; format: functional
HOP-62 = experiment: Growth inhibition in HOP62 cells; format: functional
RXF 393 = experiment: Growth inhibition in RXF393 cells; format: functional
[6] = Growth inhibition in HCC15 cells; format: functional
MCF7 = experiment: Growth inhibition in MCF7 cells; format: functional
DU-145 = experiment: Growth inhibition in DU145 cells; format: functional
MDA-MB-435 = experiment: Growth inhibition in MDA-MB-435 cells; format: functional
HCC 2998 = experiment: Growth inhibition in HCC2998 cells; format: functional

Compound: COc1ccc(-n2cnnc2-c2cc(OC)c(OC)c(OC)c2)cc1F
- GI50 (UO-31): 17.8 µM
- GI50 (NCI-H322M): 8.13 µM
- GI50 (M14): 2.24 µM
- GI50 (OVCAR-4): 5.25 µM
- GI50 (UACC-257): > 100 µM
- GI50 (A549): 12 µM
- GI50 (EKVX): 89.1 µM
- GI50 (SNB-75): 3.02 µM
- GI50 (786-0): 3.16 µM
- GI50 (BT-549): 9.33 µM
- GI50 (CAKI-1): 2.95 µM
- GI50 (SF-539): 3.89 µM
- GI50 (NCI-H23): 2.24 µM
- GI50 (ACHN): 5.62 µM
- GI50 (COLO 205): 3.98 µM
- GI50 (U-251): 5.13 µM
- GI50 (HOP-92): 5.37 µM
- GI50 (SN12C): 4.68 µM
- GI50 (OVCAR-8): 6.31 µM
- GI50 [1]: 6.46 µM
- GI50 [2]: 3.02 µM
- GI50 (HT-29): 3.16 µM
- GI50 (T47D): > 100 µM
- GI50 (A498): 8.13 µM
- GI50 (SW-620): 4.07 µM
- GI50 (LOX IMVI): 5.13 µM
- GI50 [3]: 6.46 µM
- GI50 (HL-60): 6.03 µM
- IC50 [4]: 1.48 µM
- GI50 (OVCAR-5): 5.62 µM
- GI50 (SF-295): 1.86 µM
- GI50 (IGROV-1): 4.9 µM
- GI50 (CCRF-CEM): 2.57 µM
- IC50 (HCT-116): 0.365 µM
- GI50 (TK-10): > 100 µM
- GI50 (SK-MEL-28): 39.8 µM
- GI50 (UACC-62): 3.63 µM
- GI50 (SF-268): 9.33 µM
- GI50 (KM12): 1.45 µM
- IC50 (ZR-75-1): 0.367 µM
- GI50 (SNB-19): 6.31 µM
- GI50 (PC-3): 3.02 µM
- GI50 (NCI-H522): 4.57 µM
- IC50 [5]: 0.399 µM
- GI50 (NCI-H226): 7.08 µM
- GI50 (SK-MEL-5): 2.57 µM
- GI50 (NCI/ADR-RES): 2 µM
- IC50 (HeLa): 0.173 µM
- GI50 (OVCAR-3): 2.09 µM
- GI50 (K562): 0.759 µM
- GI50 (NCI-H460): 3.16 µM
- GI50 (SK-OV-3): 8.32 µM
- GI50 (HOP-62): 2.04 µM
- GI50 (RXF 393): 1.7 µM
- GI50 [6]: 1.66 µM
- GI50 (MCF7): 1 µM
- GI50 (DU-145): 4.79 µM
- GI50 (MDA-MB-435): 0.331 µM
- GI50 (HCC 2998): 0.631 µM
